Assay outcomes deposited in PubChem BioAssay by Broad Institute.
Sampled rows, rich in hits. Any-hit rate of the full collection: about 2.3%.
HIV Env fusion: HIV envelope-mediated fusion inhibition; AID 651610; inhibition, % at 12.3 µM; 360,000 tested, 1.1% active; HeLa-JRFL Env/CEM21 cell fusion, luciferase;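 active = mean replicate inhibition score of at least 50 and every replicate individually at or above 50; inconclusive = only one of the two criteria met; inactive = mean below 50 and not all replicates reaching 50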
PAX8 reporter: lowers PAX8-driven luciferase in RMG-I cells; RMG-I TPO-luciferase reporter, SteadyGlo, 24 h; inhibition, % at 12.6 µM; 360,000 tested, 1.2% active; AID 652154;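 active = mean replicate inhibition at least 60% with every replicate also reaching 60%; inconclusive = only one of the two criteria is met; inactive = mean below 60% and not all replicates reaching 60%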;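 also: luciferase light reporting Pax8 driven TPO promoter activity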
PGC1a acetyl inh: lowers PGC1a acetylation signal in U2OS cells | inhibition, % at 15.6 µM | AlphaScreen anti-acetyl-lysine; with virally co-expressed GCN5 acetyltransferase | 350,000 tested, 0.17% active | AID 651687;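 active = every replicate shows inhibition of at least 40%; inconclusive = mean inhibition at least 40% but some replicate below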
FN deposition inh: fibronectin deposition inhibition | AH1F fibroblasts, Alexa488-fibronectin deposition fluorescence, overnight | inhibition, % at 12.6 µM | 350,000 tested, 0.086% active;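 active = mean inhibition across replicates of 30% or more, regardless of how many single replicates reach that level; inconclusive = mean under 30% yet at least half of replicates reach 30%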
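Assay system: AH1F fibroblasts assembling fluorescent fibronectin matrix; Amount: 10000 AH1F cells per well; Buffer or medium: DMEM, 2% serum; Probe or stimulus: Alexa488-fibronectin, 24 nM final in well; Doses: single compound dose, delivered by pin transfer; Incubation: 1 h adhesion, overnight exposure; Measured by: fluorescence 485/525 nm; Read-out: fibronectin deposition inhibition.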
CFTR F508del cor: correctors of CFTR F508del function in bronchial epithelial cells | CFBE cells, YFP halide quenching; stimulated with forskolin plus potentiator P3; % fluorescence drop versus neutral controls | activity (quench increase), % at 7.58 µM | 350,000 tested, 0.36% active | AID 720511;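 active = mean added fluorescence quench of at least 8% versus neutral control, with both replicates also reaching 8%; inconclusive = only one of the mean or replicate conditions met; inactive = mean below 8% and not both replicates reaching 8%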;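 also: cells transiently co-express mutant CFTR-F508del with the halide-sensitive YFP; corrector assay measuring rescue of mutant channel to the surface after 24 h compound exposure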
EWS-Fli block: inhibitors of EWS/Fli oncoprotein transcriptional activity | A673 NR0B1-luciferase reporter, viability-normalised | 350,000 tested, 0.67% active | inhibition, % at 12.6 µM | AID 651661;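 active = mean inhibition of at least 50% after viability correction, with every replicate also passing that limit; inconclusive = mean reaches 50% but only one of two replicates passes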;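 also: firefly luciferase signal divided by Alamar Blue viability fluorescence both relative to DMSO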
Large screens that a line does not name were inactive; [ ] = another dose, or the depositor's remark.

O=C(Nc1cc(F)ccc1F)N1CC(=O)N2[C@H](CO)[C@@H](c3ccc(/C=C/c4ccccc4)cc3)[C@@H]2C1	none (no result: HIV Env fusion, PAX8 reporter)
CC(/C=C1\SC(=O)N(CC(=O)Nc2ccc(O)cc2)C1=O)=C\c1ccccc1	PAX8 reporter 87 (no result: HIV Env fusion)
C[C@H]1CN([C@@H](C)CO)C(=O)CCCn2cc(nn2)CO[C@H]1CN(C)Cc1cccnc1	none (no result: PAX8 reporter)
O=C(N[C@H](c1cccc(Br)c1)[C@@H]1CCCC=C1c1ccccc1)C(F)(F)F	HIV Env fusion 67 (no result: PGC1a acetyl inh)
Cc1cc(C)nc(SCc2nnc(SCC(=O)Nc3ccc(C)c(C)c3)n2Cc2ccco2)n1	HIV Env fusion 54 (no result: FN deposition inh, CFTR F508del cor, EWS-Fli block)
O=C(CCl)N(c1ccccc1)C1CCCCC1	PAX8 reporter 103.0
CCCCCCCC[n+]1cccc(C(=O)N(CC)CC)c1	none (no result: PGC1a acetyl inh)
C[C@@H]1CCCCO[C@@H](CN(C)Cc2ccc(C(F)(F)F)cc2)[C@H](C)CN([C@H](C)CO)C(=O)c2cc(NC(=O)c3ccccc3)ccc2O1	HIV Env fusion 79[16.7 µM], PAX8 reporter 91 (no result: FN deposition inh)
COc1ccc(N=C2C(=O)Nc3ccccc32)cc1	none (no result: PAX8 reporter, PGC1a acetyl inh, CFTR F508del cor, EWS-Fli block)
COc1ccc2c(c1)C(O)C(CO)C(C(=O)O)C2 (stereo not drawn)	CFTR F508del cor 10 (no result: PGC1a acetyl inh)
C[C@H](CO)N1C[C@H](C)[C@@H](CN(C)C(=O)NC2CCCCC2)Oc2cc(C#Cc3ccc(F)cc3)ccc2S1(=O)=O	PAX8 reporter 82.2, CFTR F508del cor 8.5
COc1ccc2c3c([nH]c2c1)[C@@H](CO)N(Cc1nccs1)CC31CCN(C(=O)C2CC2)CC1	none (no result: HIV Env fusion, PGC1a acetyl inh, FN deposition inh)
O=C(Cc1ccccc1)N1CC[C@@H]2[C@@H](CO)Nc3ccc(-c4ccccc4)cc3[C@@H]21	none (no result: HIV Env fusion)
CCc1ccc([C@H]2[C@@H]3C(=O)C[C@@H]4C(=O)N(CC)C(=O)[C@@H]4[C@@H]3CN2S(=O)(=O)c2ccc(C)cc2)cc1	none
CCCNC(=O)N1CC2(CCN(C(=O)C3CCC3)CC2)c2c([nH]c3cc(OC)ccc23)[C@@H]1CO	none (no result: HIV Env fusion, PGC1a acetyl inh, FN deposition inh)
COc1ccc(CNC(=O)C[C@H]2C[C@@H]3c4cc(NS(C)(=O)=O)ccc4O[C@@H]3[C@@H](CO)O2)cc1	none (no result: HIV Env fusion, PAX8 reporter)
CCC(C(=O)OCC(=O)c1c(N)n(CC(C)C)c(=O)n(C)c1=O)c1ccccc1 (stereo not drawn)	HIV Env fusion 60.3
CCOC(=O)c1cccc(NC(=O)c2ccc(NC(=O)c3ccco3)cc2)c1	none (no result: PGC1a acetyl inh, FN deposition inh, EWS-Fli block)
NS(=O)(=O)c1ccc(CCN2C(=O)/C(=C\c3ccc(Cl)cc3)SC2=S)cc1	PAX8 reporter 112 (no result: PGC1a acetyl inh, CFTR F508del cor, EWS-Fli block)
C[C@@H]1CCCCO[C@H](CN(C)Cc2ccc(C(F)(F)F)cc2)[C@H](C)CN([C@@H](C)CO)C(=O)c2cc(NS(=O)(=O)c3ccc(F)cc3)ccc2O1	HIV Env fusion inconclusive, PAX8 reporter 83
CC(C)NC(=O)Nc1ccc2c(c1)CC(=O)N([C@H](C)CO)C[C@H](C)[C@H](CN(C)C(=O)Nc1ccccc1)O2	none (no result: FN deposition inh)
CO[C@H](CN(C)C(=O)C1CC1)[C@H](C)CN(C(=O)Nc1ccc(C(F)(F)F)cc1)[C@@H](C)CO	HIV Env fusion 56[16.7 µM]
COc1cccc(S(=O)(=O)N(C)C[C@H]2Oc3cc(C4=CCCC4)ccc3S(=O)(=O)N([C@H](C)CO)C[C@H]2C)c1	HIV Env fusion 95[16.7 µM]
COc1ccc2c3c(n(C)c2c1)[C@H](CO)N(C(=O)C1CCCC1)CC31CCN(C(=O)CN(C)C)CC1	none (no result: HIV Env fusion, PGC1a acetyl inh, FN deposition inh)
C[C@@H]1CCCCO[C@H](CN(C)Cc2ccc(C(F)(F)F)cc2)[C@H](C)CN([C@H](C)CO)C(=O)c2cc(NC(=O)c3ccccc3)ccc2O1	HIV Env fusion 90[16.7 µM], PAX8 reporter 99 (no result: FN deposition inh)
COc1ccc2c3c([nH]c2c1)[C@@H](CO)N(Cc1nccs1)CC31CN(C(=O)C2CCC2)C1	none (no result: HIV Env fusion, FN deposition inh)
COc1ccc([C@@H]2[C@@H]3C(=O)N(C(C)(C)C)C(=O)[C@@H]3[C@]3(C)C(=O)N(c4cccc(Cl)c4)C(=O)N23)cc1	HIV Env fusion 61
O=[N+]([O-])c1ccc(N2CCN(Cc3ccccc3)CC2)c2c1no[n+]2[O-]	PAX8 reporter 99 (no result: FN deposition inh)
CC(NC(=O)CN(c1cccc(C(F)(F)F)c1)S(=O)(=O)c1ccc(Cl)c([N+](=O)[O-])c1)c1ccccc1 (stereo not drawn)	PAX8 reporter 61, EWS-Fli block 60 (no result: HIV Env fusion, PGC1a acetyl inh)
NC(=O)c1cccc(-c2noc(-c3ccccc3F)n2)c1	EWS-Fli block 87
O=C(O)c1ccc(N/N=C/c2ccncc2)cc1	none (no result: PGC1a acetyl inh)
C[C@H]1CN([C@@H](C)CO)C(=O)Cc2cc(NC(=O)Cn3cnnn3)ccc2O[C@H]1CN(C)CC1CCCCC1	none
C[C@H](O)C#Cc1cnc2c(c1)C(=O)N([C@H](C)CO)C[C@H](C)[C@@H](CN(C)C(=O)CN1CCOCC1)O2	none (no result: FN deposition inh)
Cc1nc(=S)c2c([nH]1)-c1ccccc1CC21CCCCC1	EWS-Fli block 54
CCc1ccc(NC(=O)CSCc2nc(N)nc(Nc3ccccc3CC)n2)cc1	HIV Env fusion 61 (no result: CFTR F508del cor, EWS-Fli block)
C[C@H](CO)N1C[C@H](C)[C@@H](CN(C)Cc2ccc(C(F)(F)F)cc2)OCCCC[C@H](C)Oc2ccc(NC(=O)c3ccccc3)cc2C1=O	PAX8 reporter 67 (no result: FN deposition inh)
CN(C)c1ccc(-c2noc(C3CCN(S(=O)(=O)c4ccc(C(=O)O)cc4)CC3)n2)cc1	none (no result: PAX8 reporter, CFTR F508del cor, EWS-Fli block)
Cc1nnc(N/N=C/c2ccccc2F)n1N	none
O=S(=O)(N[C@@H]1CC[C@@H](CCNS(=O)(=O)c2ccccc2Cl)O[C@H]1CO)c1ccccc1	PGC1a acetyl inh 62 (no result: FN deposition inh)
C[C@H](CO)N1C[C@H](C)[C@@H](CN(C)C(=O)[C@H]2CCCN2C)OCc2ccccc2-c2c(n(C)c3ccccc23)C1=O	none (no result: HIV Env fusion, PAX8 reporter, PGC1a acetyl inh, CFTR F508del cor, EWS-Fli block)
COc1cc(/C=C/C(=O)O)ccc1O	none (no result: HIV Env fusion, PAX8 reporter, FN deposition inh)
COc1cccc(NC(=O)c2cccc(OC)c2OC)c1	none (no result: CFTR F508del cor, EWS-Fli block)
O=C(c1[nH]ncc1-c1cccc(Br)c1)C1CO1 (stereo not drawn)	CFTR F508del cor 11 (no result: PGC1a acetyl inh)
